Results published in ChEMBL document CHEMBL1938298, “Synthesis and characterization of [¹²⁵I]2-iodo N-[(S)-{(S)-1-methylpiperidin-2-yl}(phenyl)methyl]3-trifluoromethyl-benzamide as novel imaging probe for glycine transporter 1” (Bioorg Med Chem, 2011).
The source made the active and inactive calls. No cut-off for these calls is given here.

Key:
Heart = test: Drug uptake in ddY mouse heart at 11.1 kBq, iv after 15 min by gamma counting; type: ADME, organism-based; details: in vivo
Summary of the method: (§1)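 Male ddY mice (6 weeks, 30–35 g) received about 11.1 kBq [125I]tracer in 0.1 mL i.v. via tail vein. Killed at set times, organs dissected and weighed, radioactivity gamma counted. Reported as % injected dose/g tissue, mean ± SD, n = 5–6.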

Brain = test: Drug uptake in ddY mouse brain at 11.1 kBq, iv after 30 min by gamma counting; type: ADME, organism-based; details: in vivo, 0.5 h; summary of the method: as §1
Liver [1] = test: Drug uptake in ddY mouse liver at 11.1 kBq, iv after 15 min by gamma counting; type: ADME, organism-based; details: in vivo
Summary of the method: (§2)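 Male ddY mice (6 weeks, 30–35 g) were given about 11.1 kBq of [125I]tracer in 0.1 mL i.v. via the tail vein. At each time point the animals were killed and organs dissected, weighed and gamma-counted. Uptake is expressed as % injected dose per gram of tissue, mean ± SD, n = 5–6.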

Stomach = test: Drug uptake in ddY mouse stomach at 11.1 kBq, iv after 5 min by gamma counting; type: ADME, organism-based; details: in vivo; summary of the method: as §2
[2] = Metabolic stability in ddY mouse brain assessed as compound remaining at 185 kBq after 30 mins by radio-TLC; type: ADME, tissue-based; details: read-out: Stability
Liver [3] = test: Drug uptake in ddY mouse liver at 11.1 kBq, iv after 30 min by gamma counting; type: ADME, organism-based; details: in vivo, 0.5 h; summary of the method: as §2
Kidney = test: Drug uptake in ddY mouse kidney at 11.1 kBq, iv after 15 min by gamma counting; type: ADME, organism-based; details: in vivo; summary of the method: as §2
Blood = test: Drug uptake in ddY mouse blood at 11.1 kBq, iv after 60 min by gamma counting; type: ADME, organism-based; details: in vivo, 1 h; summary of the method: as §1
Mus musculus [4] = test: In vivo binding affinity to GlyT1 in ddY mouse brain midbrain at 33.3 kBq, iv after 30 mins in presence of SSR504734 2 mg/kg, iv administered 15 mins prior to compound administration relative to control; type: functional, organism-based; design: dose 2 mg/kg; details: tested as the 125I-labelled form
[5] = biological target: T1, Sodium- and chloride-dependent glycine transporter 1 (Homo sapiens) (UniProt P48067); test: Ratio of compound IC50 to ALX5407 IC50 for human GlyT1
T1 sequence (whole entry): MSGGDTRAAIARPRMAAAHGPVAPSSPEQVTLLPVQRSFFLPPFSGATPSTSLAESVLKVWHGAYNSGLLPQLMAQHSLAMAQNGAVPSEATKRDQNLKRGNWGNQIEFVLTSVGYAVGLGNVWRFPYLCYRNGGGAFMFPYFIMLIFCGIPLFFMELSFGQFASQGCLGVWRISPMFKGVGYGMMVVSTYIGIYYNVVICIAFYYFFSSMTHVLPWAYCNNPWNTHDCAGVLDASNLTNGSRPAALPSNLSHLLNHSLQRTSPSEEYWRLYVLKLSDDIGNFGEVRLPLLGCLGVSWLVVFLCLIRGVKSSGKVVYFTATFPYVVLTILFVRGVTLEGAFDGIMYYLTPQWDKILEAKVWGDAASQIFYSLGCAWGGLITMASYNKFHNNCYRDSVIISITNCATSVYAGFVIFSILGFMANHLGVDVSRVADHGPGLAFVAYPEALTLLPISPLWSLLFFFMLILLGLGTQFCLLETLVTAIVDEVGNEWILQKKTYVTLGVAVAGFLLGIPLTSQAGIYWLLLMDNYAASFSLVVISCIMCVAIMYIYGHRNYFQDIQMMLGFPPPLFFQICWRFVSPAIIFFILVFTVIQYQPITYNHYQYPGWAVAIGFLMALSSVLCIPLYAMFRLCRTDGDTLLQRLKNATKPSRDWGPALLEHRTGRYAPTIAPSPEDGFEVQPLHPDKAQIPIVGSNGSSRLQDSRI

[6] = biological target: T2, Sodium- and chloride-dependent glycine transporter 1 (Rattus norvegicus) (UniProt P28572); test: Binding affinity to GlyT1 in rat brain thalamus at 0.03 to 0.04 nM preincubated for 20 mins in binding buffer before compound addition measured after 30 mins by autoradiography in presence of 0.01 mM GlyT1 inhibitor HPCP relative to control; type: tissue-based; details: tested as the 125I-labelled form
T2 sequence (whole entry): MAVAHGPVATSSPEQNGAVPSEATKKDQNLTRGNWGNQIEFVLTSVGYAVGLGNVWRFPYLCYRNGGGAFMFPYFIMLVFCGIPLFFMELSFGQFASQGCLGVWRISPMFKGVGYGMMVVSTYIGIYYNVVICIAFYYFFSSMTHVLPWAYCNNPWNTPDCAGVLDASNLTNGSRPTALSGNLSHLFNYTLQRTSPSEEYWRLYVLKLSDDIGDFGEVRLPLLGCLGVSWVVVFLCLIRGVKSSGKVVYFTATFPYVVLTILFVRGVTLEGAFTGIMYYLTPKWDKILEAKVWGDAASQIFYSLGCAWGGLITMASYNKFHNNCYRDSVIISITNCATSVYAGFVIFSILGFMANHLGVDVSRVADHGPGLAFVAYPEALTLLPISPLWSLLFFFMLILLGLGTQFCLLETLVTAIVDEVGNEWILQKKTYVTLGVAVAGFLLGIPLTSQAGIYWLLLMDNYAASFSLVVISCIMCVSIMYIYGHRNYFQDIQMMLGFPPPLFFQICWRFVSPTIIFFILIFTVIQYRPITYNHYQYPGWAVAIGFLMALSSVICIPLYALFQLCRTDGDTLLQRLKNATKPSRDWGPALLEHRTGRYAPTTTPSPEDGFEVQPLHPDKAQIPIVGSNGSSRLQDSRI

[7] = biological target: T2, Sodium- and chloride-dependent glycine transporter 1 (Rattus norvegicus); test: Binding affinity to GlyT1 in rat brain medullary region at 0.03 to 0.04 nM preincubated for 20 mins in binding buffer before compound addition measured after 30 mins by autoradiography in presence of 1 mM GlyT1 substrate glycine relative to control; type: tissue-based; details: tested as the 125I-labelled form
Summary of the method: (§3)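 Rat brain sagittal sections (20 µm) preincubated 20 min at 25 °C in Tris-HCl buffer pH 7.5 (NaCl, KCl, MgCl2, CaCl2), then 30 min at 25 °C with [125I] tracer (100 kBq, 0.03–0.04 nM) plus competitor (10 µM; glycine 1 or 10 mM). Cold washes, imaging plate 3 days, ROI PSL minus background per mm². % control from ≥triplicate slices, three rats.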

Mus musculus [8] = test: In vivo binding affinity to GlyT1 in ddY mouse brain midbrain at 200 kBq, iv after 60 mins by autoradiography relative to control; type: functional, organism-based; details: tested as the 125I-labelled form
Mus musculus [9] = test: In vivo binding affinity to GlyT1 in ddY mouse brain medullary region at 33.3 kBq, iv after 30 mins in presence of SSR504734 2 mg/kg, iv administered 15 mins prior to compound administration relative to control; type: functional, organism-based; design: dose 2 mg/kg; details: Medulla of organ, tested as the 125I-labelled form
Mus musculus [10] = test: In vivo binding affinity to GlyT1 in ddY mouse brain striatum at 33.3 kBq, iv after 60 mins in presence of SSR504734 2 mg/kg, iv administered 15 mins prior to compound administration relative to control; type: functional, organism-based; design: dose 2 mg/kg; details: tested as the 125I-labelled form
[11] = biological target: T2, Sodium- and chloride-dependent glycine transporter 1 (Rattus norvegicus); test: Binding affinity to GlyT1 in rat brain midbrain at 0.03 to 0.04 nM preincubated for 20 mins in binding buffer before compound addition measured after 30 mins by autoradiography in presence of 0.01 mM GlyT2 inhibitor ORG25543 relative to control; type: tissue-based; details: tested as the 125I-labelled form; summary of the method: as §3

Row | Drug uptake (Heart) | Drug uptake (Brain) | Drug uptake (Liver [1]) | Drug uptake (Stomach) | remaining at 0.5 h [2] | Drug uptake (Liver [3]) | Drug uptake (Kidney) | Drug uptake (Blood) | Ratio IC50 [5] | Activity [6] | Activity [7] | Activity [11] | Structure (SMILES) | Activity (Mus musculus [4]) | Activity (Mus musculus [8]) | Activity (Mus musculus [9]) | Activity (Mus musculus [10])
1 | 3.38 % ID/g | 2.17 % ID/g | 11.51 % ID/g | 3.3 % ID/g | 90% | 14.74 % ID/g | 8.86 % ID/g | 0.8 % ID/g | – | – | – | – | CN1CCCC[C@H]1[C@@H](NC(=O)c1cccc(C(F)(F)F)c1[125I])c1ccccc1 | – | – | – | –
2 | – | – | – | – | – | – | – | – | 6 | 22.5% | 104% | 115% | CN1CCCC[C@H]1[C@@H](NC(=O)c1cccc(C(F)(F)F)c1I)c1ccccc1 | inactive | Active | inactive | inactive
